Values joined by “and” are separate entries in the source; they are usually repeats but may differ in a detail not shown here. Identical values can stand only once. Active and inactive are the calls of the source. No cut-off for these calls is given here. Where a SMILES comes first, the peptide text is derived from it. Bridges are numbered along the chain shown (N, C = ends). [ ]: non-standard residue; d: D form. The star is where a group is joined. X1 = CC[C@H](C)CCCCC(=O)*; dDab = NCC[C@@H](N)C(=O)O; Dab = NCC[C@H](N)C(=O)O

The subject of data set [1] is Cell membrane. Put plainly: Disruption of cell membrane in methicillin resistant Staphylococcus aureus ATCC BAA 1556 assessed as increase in PI fluorescence intensity at MIC measured after 1 hrs by PI staining based flow cytometric analysis. Type of data set: subcellular. An outline of the steps:
(§1)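 Mid-log cells grown in Mueller Hinton broth, washed in 10 mM Tris pH 7.4, 10^7 CFU/mL, treated at MIC and 4× MIC for 1 h. Pelleted, washed, PI-stained for 15 min at 37 °C in the dark, then counted by flow cytometry for % PI-positive cells. PBS-treated cells as negative control, 10% Triton X-100 as positive control. Run in triplicate; two-tailed unpaired t-test.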
In general terms: Flow cytometry measures light scatter and fluorescence of single cells or particles in a stream.

For a further data set, the system named is Lipid bilayer. Put plainly: Induction of membrane disruption in mammalian membrane mimic DOPC/cholesterol (10:1) large unilamellar vesicles assessed as induction of dye leakage at 50 ug/ml measured after 100 mins by calcein dye based analysis. The data set is classed as cell membranes. As to conditions: dose 50.0 µg/ml. An outline of the steps: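 LUVs loaded with calcein: DOPC/DOPG 7:3 w/w (bacterial mimic) or DOPC/cholesterol 10:1 w/w (mammalian mimic). Mixed 1:1 by volume with peptide at 5, 10, 20, 30 or 50 μg/mL. Fluorescence (ex 490/em 520 nm) read every 10 min for 100 min. Leakage expressed relative to 10% Triton X-100 lysis (100%), after subtracting liposome background. Triplicate.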

Data set [2] concerns Cell membrane. Put plainly: Disruption of cell membrane in Escherichia coli ATCC BAA-2452 assessed as increase in PI fluorescence intensity at 4 times of MIC measured after 1 hrs by PI staining based flow cytometric analysis. The data set is classed as subcellular. An outline of the steps: (§2)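 Mid-log E. coli ATCC BAA-2452 grown in Mueller Hinton broth, washed thrice and resuspended at 10^7 CFU/mL in 10 mM Tris pH 7.4. […] Controls: PBS (negative) and 10% Triton X-100 (positive). Triplicate; two-tailed unpaired t-test.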

Data set [3] concerns Cell membrane. Kind of data set: Disruption of cell membrane in Escherichia coli ATCC BAA-2452 assessed as increase in PI fluorescence intensity at MIC measured after 1 hrs by PI staining based flow cytometric analysis. The data set is classed as subcellular. An outline of the steps: as §2
For data set [4], the system named is Cell membrane. Put plainly: Disruption of cell membrane in methicillin resistant Staphylococcus aureus ATCC BAA 1556 assessed as increase in PI fluorescence intensity at 4 times of MIC measured after 1 hrs by PI staining based flow cytometric analysis. In short, it runs like this: as §1
Data set [5] relates to Staphylococcus aureus. Put plainly: Bactericidal activity against methicillin resistant Staphylococcus aureus ATCC BAA 1556 assessed as inhibition of bacterial growth at 4 times of MIC incubated for 3 hrs by Time kill assay. The data set is classed as functional. In short, it runs like this:
(§3)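 Aliquots taken every 30 min for 4 h and plated on agar for viable colony counts. Two independent experiments in triplicate.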

In data set [6] the test system is Escherichia coli. Kind of data set: Bactericidal activity against […] Escherichia coli ATCC BAA 2452 assessed as inhibition of bacterial growth at 4 times of MIC incubated for 2.5 hrs by Time kill assay. The data set is classed as functional. In short, it runs like this: as §3
In a further data set the test system is Pseudomonas aeruginosa. Kind of data set: Antibacterial activity against Pseudomonas aeruginosa […] assessed as inhibition of bacterial growth incubated for 24 hrs by CLSI based broth microdilution method. Type of data set: functional.
The test system of another data set is Klebsiella pneumoniae. Kind of data set: Antibacterial activity against Klebsiella pneumoniae ATCC BAA 1705 assessed as inhibition of bacterial growth incubated for 24 hrs by CLSI based broth microdilution method. Type of data set: functional. Particulars: read-out: MIC. (In general: In broth dilution the organism is exposed to a series of concentrations in liquid medium.)

For another data set, the system named is Erythrocyte. Kind of data set: Hemolytic activity in human RBC incubated for 2 hrs by spectrophotometrical analysis. The data set is classed as toxicity, cell-based. An outline of the steps:
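Human erythrocytes (4% suspension in PBS) mixed 1:1 with 2-fold serial peptide dilutions, 2 h at 37 °C without agitation. After centrifugation, supernatant hemoglobin read at 567 nm. 0% hemolysis set by PBS, 100% by 1% Triton X-100. HC50 is the concentration giving 50% hemolysis.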

The subject of data set [7] is Escherichia coli. Kind of data set: Antibacterial activity against Escherichia coli ATCC 25922 assessed as inhibition of bacterial growth incubated for 24 hrs by CLSI based broth microdilution method. Type of data set: functional.
The test system of data set [8] is Staphylococcus aureus. Kind of data set: Antibacterial activity against methicillin resistant Staphylococcus aureus ATCC BAA 1556 assessed as fold increase in MIC incubated for 24 hrs in presence of K+ ions by CLSI based broth microdilution method. Type of data set: functional. An outline of the steps: (§4)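 CLSI broth microdilution. Overnight cultures diluted in cation-adjusted Mueller Hinton broth to 10^6 CFU/mL, mixed 1:1 with 2-fold serial peptide dilutions, 24 h at 37 °C. […] MIC is the lowest concentration inhibiting growth. Three independent assays in triplicate.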

For data set [9], the system named is Escherichia coli. Kind of data set: Antibacterial activity against Escherichia coli ATCC 25922 assessed as fold increase in MIC incubated for 24 hrs in presence of NH4+ ions by CLSI based broth microdilution method. The data set is classed as functional. An outline of the steps:
(§5)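 E. coli MICs by CLSI broth microdilution in cation-adjusted Mueller Hinton broth. […] Inoculum was 10^6 CFU/mL with 2-fold serial peptide dilutions, incubated 24 h at 37 °C. MIC is the lowest concentration inhibiting growth. Three independent assays, each in triplicate.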

Data set [10] has as its system Escherichia coli. Put plainly: Antibacterial activity against Escherichia coli ATCC 25922 assessed as fold increase in MIC incubated for 24 hrs in presence of Ca2+ ions by CLSI based broth microdilution method. The data set is classed as functional. An outline of the steps:
as §5

Data set [11] concerns Escherichia coli. Kind of data set: Antibacterial activity against Escherichia coli ATCC 25922 assessed as fold increase in MIC incubated for 24 hrs in presence of K+ ions by CLSI based broth microdilution method. Type of data set: functional. In short, it runs like this: as §5
In data set [12] the test system is Escherichia coli. Kind of data set: Antibacterial activity against Escherichia coli ATCC 25922 assessed as fold increase in MIC incubated for 24 hrs in presence of Mg2+ ions by CLSI based broth microdilution method. Type of data set: functional. In short, it runs like this:
as §5

Data set [13] concerns Staphylococcus aureus. Put plainly: Antibacterial activity against methicillin resistant Staphylococcus aureus ATCC BAA 1556 assessed as fold increase in MIC incubated for 24 hrs in presence of Mg2+ ions by CLSI based broth microdilution method. The data set is classed as functional. In short, it runs like this:
as §4

The subject of data set [14] is Staphylococcus aureus. Put plainly: Antibacterial activity against methicillin resistant Staphylococcus aureus ATCC BAA 1556 assessed as fold increase in MIC incubated for 24 hrs in presence of NH4+ ions by CLSI based broth microdilution method. The data set is classed as functional. In short, it runs like this: as §4
Data set [15] has as its system Staphylococcus aureus. Kind of data set: Antibacterial activity against methicillin resistant Staphylococcus aureus ATCC BAA 1556 assessed as fold increase in MIC incubated for 24 hrs in presence of Na+ ions by CLSI based broth microdilution method. Type of data set: functional. In short, it runs like this: as §4
The test system of data set [16] is Staphylococcus aureus. Kind of data set: Antibacterial activity against methicillin resistant Staphylococcus aureus ATCC BAA 1556 assessed as fold increase in MIC incubated for 24 hrs in presence of Ca2+ ions by CLSI based broth microdilution method. The data set is classed as functional. In short, it runs like this:
as §4

The subject of data set [17] is Escherichia coli. Kind of data set: Antibacterial activity against Escherichia coli ATCC 25922 assessed as fold increase in MIC incubated for 24 hrs in presence of Na+ ions by CLSI based broth microdilution method. The data set is classed as functional. In short, it runs like this:
as §5

In data set [18] the test system is Staphylococcus aureus. Kind of data set: Antibacterial activity against methicillin resistant Staphylococcus aureus ATCC BAA 1556 assessed as inhibition of bacterial growth incubated for 24 hrs by CLSI based broth microdilution method. The data set is classed as functional.
Data set [19] concerns Staphylococcus aureus. Kind of data set: Antibacterial activity against Staphylococcus aureus ATCC 29213 assessed as inhibition of bacterial growth incubated for 24 hrs by CLSI based broth microdilution method. The data set is classed as functional.

Consider `CCCCCCCCCC(=O)N[C@@H](Cc1c[nH]c2ccccc12)C(=O)N[C@H](CC(N)=O)C(=O)N[C@@H](CC(=O)O)C(=O)N[C@@H]1C(=O)NCC(=O)N[C@@H](CCCN)C(=O)N[C@@H](CC(=O)O)C(=O)N[C@H](C)C(=O)N[C@@H](CC(=O)O)C(=O)NCC(=O)N[C@H](CO)C(=O)N[C@@H]([C@H](C)CC(=O)O)C(=O)N[C@@H](CC(=O)c2ccccc2N)C(=O)O[C@@H]1C`, for which the result in the data set with Cell membrane [1], with Cell membrane [2], with Cell membrane [3] and with Cell membrane [4] was inactive. In the data set with Lipid bilayer, the Activity was 7%. In addition, the “inhibition (INH)” value in the data set with Staphylococcus aureus [5] is 100%.
`CC[C@H](C)CCCCC(=O)N[C@@H](CCN)C(=O)N[C@H](C(=O)N[C@@H](CCN)C(=O)N[C@H]1CCNC(=O)[C@H]([C@@H](C)O)NC(=O)[C@H](CCN)NC(=O)[C@H](CCN)NC(=O)[C@H](CC(C)C)NC(=O)[C@@H](Cc2ccccc2)NC(=O)[C@H](CCN)NC1=O)[C@@H](C)O` (X1-[Dab]T[Dab][Dab][Dab][dF]L[Dab][Dab]T; lactam 4-C): the “inhibition (INH)” value in the data set with Escherichia coli [6] amounted to 100%.
`CC[C@H](C)CCCCC(=O)N[C@@H](CCN)C(=O)N[C@H](C(=O)N[C@@H](CCN)C(=O)N[C@H]1CCNC(=O)[C@H]([C@@H](C)O)NC(=O)[C@H](CCN)NC(=O)[C@H](CCN)NC(=O)[C@H](CC(C)C)NC(=O)[C@@H](Cc2ccccc2)NC(=O)[C@@H](CCN)NC1=O)[C@@H](C)O` (X1-[Dab]T[Dab][Dab][dDab][dF]L[Dab][Dab]T; lactam 4-C): the outcome in the data set with Cell membrane [1], in the data set with Cell membrane [2], in the data set on Cell membrane [3] and in the data set with Cell membrane [4] was inactive.
With Ac-RWARRWARWWRR-NH2, the MIC in the data set on Pseudomonas aeruginosa is 100 µg/mL; in the data set with Klebsiella pneumoniae, above 100 µg/mL; in the data set with Escherichia coli [7], 100 µg/mL. Moreover, in the data set with Erythrocyte, the HC50 is 110 ug ml-1 and 58.4 µM.
As to H-KWIKKWIKWWKK-NH2, the “fold change (FC)” value in the data set with Staphylococcus aureus [8], in the data set with Escherichia coli [9], in the data set on Escherichia coli [10], with Escherichia coli [11], in the data set on Escherichia coli [12] and in the data set with Staphylococcus aureus [13] was 2 each time. Besides, the “fold change (FC)” value with Staphylococcus aureus [14], in the data set on Staphylococcus aureus [15], with Staphylococcus aureus [16] and with Escherichia coli [17] was 2 each time.
Regarding H-RWIRRWIRWWRR-NH2, in the data set on Klebsiella pneumoniae, the MIC came out at 12.5 µg/mL. The “fold change (FC)” value in the data set with Staphylococcus aureus [8], in the data set with Escherichia coli [9], in the data set with Escherichia coli [10], in the data set on Escherichia coli [11], in the data set on Escherichia coli [12] and with Staphylococcus aureus [13] was 2 in each case. For the same compound, the “fold change (FC)” value in the data set on Staphylococcus aureus [14], in the data set on Staphylococcus aureus [15], in the data set with Staphylococcus aureus [16] and with Escherichia coli [17] was 2 throughout.
For H-WRRWWRR-NH2, the MIC was 100 µg/mL with Staphylococcus aureus [18]; above 100 µg/mL in the data set with Pseudomonas aeruginosa; 100 µg/mL with Staphylococcus aureus [19]; above 100 µg/mL in the data set with Klebsiella pneumoniae; > 100 µg/mL and > 83.3 µM with Escherichia coli [7].

In general, MIC refers to the lowest concentration that inhibits growth of the organism. By HC50 is commonly meant the concentration giving 50% haemolysis.

The values are drawn from ChEMBL document CHEMBL5316289, “Structure-Based Rational Design of Small α-Helical Peptides with Broad-Spectrum Activity against Multidrug-Resistant Pathogens” (J Med Chem, 2023).
